The record followed here is ChEMBL document CHEMBL3045293, “Effect of the herbicides terbuthylazine and glyphosate on photosystem II photochemistry of young olive (Olea europaea) plants” (J Agric Food Chem, 2011).

What all share (format): organism-based
In data set [1] the test system is Olea europaea. The experiment in a line: Toxicity in young Olea europaea (olive) plants assessed as reduction in photosynthetic rate at 3 kg/ha measured 15 days post dose. Conditions: in vivo, 360 h. The method in brief:
(§1)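 Gas exchange (net photosynthetic rate, stomatal conductance, intercellular CO2) measured on young olive plants in triplicate pots. Herbicide was applied to the soil surface 24 h after OW addition, and pots without herbicide or OW served as controls. Readings were taken 24 h, 15 days and 60 days after treatment. Values are mean ± SE, n = 9, compared by Tukey test (P < 0.05).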

For data set [2], the system named is Olea europaea. Kind of data set: Toxicity in young Olea europaea (olive) plants assessed as reduction in intracellular CO2 level at 3 kg/ha measured 60 days post dose. The following applies: in vivo, 1440 h. The method, boiled down:
as §1

Data set [3] concerns Olea europaea. Kind of data set: Toxicity in young Olea europaea (olive) plants assessed as reduction in intracellular CO2 level at 3 kg/ha measured 15 days post dose in presence of oil Olea europaea (olive)-mill waste. Conditions: in vivo, 360 h. The method in brief:
as §1

Data set [4] concerns Olea europaea. Kind of data set: Toxicity in young Olea europaea (olive) plants assessed as effect on maximum quantum efficiency of photosystem II at 3 kg/ha measured at midday 24 hr post dose. Conditions: in vivo. The method in brief:
(§2)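 Leaves of potted young olive plants; herbicide applied to the soil surface 24 h after olive-mill waste (OW) amendment; triplicate pots; untreated pots without herbicide or OW as controls. Modulated chlorophyll fluorescence (portable fluorimeter) read at 24 h, 15 days and 60 days. Light- and dark-adapted parameters taken at dawn (1–7 μmol m2 s1) and midday (1700 μmol m2 s1), after 30 min dark adaptation in leaf-clips.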

For data set [5], the system named is Olea europaea. The experiment in a line: Toxicity in young Olea europaea (olive) plants assessed as reduction in intracellular CO2 level at 3 kg/ha measured 15 days post dose. The following applies: in vivo, 360 h. The method in brief: as §1
Data set [6] concerns Olea europaea. The experiment in a line: Toxicity in young Olea europaea (olive) plants assessed as reduction in photosynthetic rate at 3 kg/ha measured 60 days post dose in presence of oil Olea europaea (olive)-mill waste. The following applies: in vivo, 1440 h. The method in brief: as §1
The test system of data set [7] is Olea europaea. The experiment in a line: Toxicity in young Olea europaea (olive) plants assessed as reduction in photosynthetic rate at 3 kg/ha measured 15 days post dose in presence of oil Olea europaea (olive)-mill waste. The following applies: in vivo, 360 h. The method in brief: as §1
Data set [8] relates to Olea europaea. The experiment in a line: Toxicity in young Olea europaea (olive) plants assessed as effect on maximum quantum efficiency of photosystem II at 3 kg/ha measured 15 days post dose. The following applies: in vivo, 360 h. The method, boiled down:
as §2

Data set [9] deals with Olea europaea. Kind of data set: Toxicity in young Olea europaea (olive) plants assessed as reduction in non-photochemical quenching photosystem II at 3 kg/ha measured 15 days post dose. Conditions: in vivo, 360 h. The method in brief: as §2
The test system of data set [10] is Olea europaea. Kind of data set: Toxicity in young Olea europaea (olive) plants assessed as reduction in intracellular CO2 level at 3 kg/ha measured 60 days post dose in presence of oil Olea europaea (olive)-mill waste. Conditions: in vivo, 1440 h. The method in brief:
as §1

Data set [11] deals with Olea europaea. The experiment in a line: Toxicity in young Olea europaea (olive) plants assessed as reduction in stomatal conductance at 3 kg/ha measured 60 days post dose. The following applies: in vivo, 1440 h. The method, boiled down: as §1
The subject of data set [12] is Olea europaea. Kind of data set: Toxicity in young Olea europaea (olive) plants assessed as reduction in stomatal conductance at 3 kg/ha measured 15 days post dose. The following applies: in vivo, 360 h. The method, boiled down:
as §1

The test system of data set [13] is Olea europaea. Kind of data set: Toxicity in young Olea europaea (olive) plants assessed as induction of chronic photoinhibition of photosystem II at 3 kg/ha measured 60 days post dose. Conditions: in vivo, 1440 h.
Data set [14] concerns Olea europaea. The experiment in a line: Toxicity in young Olea europaea (olive) plants assessed as reduction in photosynthetic rate at 3 kg/ha measured 60 days post dose. Conditions: in vivo, 1440 h. The method in brief: as §1
Data set [15] relates to Olea europaea. Kind of data set: Toxicity in young Olea europaea (olive) plants assessed as induction of chronic photoinhibition of photosystem II at 3 kg/ha measured 60 days post dose in presence of oil Olea europaea (olive)-mill waste. Conditions: in vivo, 1440 h.
The subject of data set [16] is Olea europaea. Kind of data set: Toxicity in young Olea europaea (olive) plants assessed as reduction in quantum efficiency of photosystem II at 3 kg/ha measured 15 days post dose. The following applies: in vivo, 360 h. The method, boiled down: as §2
The subject of data set [17] is Olea europaea. The experiment in a line: Toxicity in young Olea europaea (olive) plants assessed as reduction in quantum efficiency of photosystem II at 3 kg/ha measured 60 days post dose. Conditions: in vivo, 1440 h. The method in brief: as §2
For data set [18], the system named is Olea europaea. Kind of data set: Toxicity in young Olea europaea (olive) plants assessed as reduction in maximum quantum efficiency of photo system measured by Fv/Fm ratio 2 at 3 kg/ha measured 60 days post dose (reference value: 0.8). Conditions: in vivo, 1440 h. The method, boiled down:
as §2

The subject of data set [19] is Olea europaea. The experiment in a line: Toxicity in young Olea europaea (olive) plants assessed as stomatal conductance at 3 kg/ha measured 60 days post dose in presence of oil Olea europaea (olive)-mill waste. The following applies: in vivo, 1440 h. The method in brief: as §1
Data set [20] concerns Olea europaea. Kind of data set: Toxicity in young Olea europaea (olive) plants assessed as reduction in non-photochemical quenching photosystem II at 3 kg/ha measured 60 days post dose. Conditions: in vivo, 1440 h. The method, boiled down: as §2
Data set [21] deals with Olea europaea. The experiment in a line: Toxicity in young Olea europaea (olive) plants assessed as stomatal conductance at 3 kg/ha measured 15 days post dose in presence of oil Olea europaea (olive)-mill waste. The following applies: in vivo, 360 h. The method, boiled down:
as §1

`O=C(O)CNCP(=O)(O)O` [GLYPHOSATE]: the Activity entry with Olea europaea [1] was “Non-toxic”; with Olea europaea [2] it was “Non-toxic”; in the data set with Olea europaea [3] it was “Toxic”; in the data set on Olea europaea [4], “Toxic”; in the data set with Olea europaea [5], “Non-toxic”; in the data set on Olea europaea [6] it was “Non-toxic”. In addition, the Activity result is on record as “Toxic” in the data set with Olea europaea [7]; “Toxic” in the data set on Olea europaea [8]; “Non-toxic” with Olea europaea [9]; “Non-toxic” with Olea europaea [10]; “Non-toxic” in the data set on Olea europaea [11]; “Non-toxic” with Olea europaea [12]. In addition, the Activity result in the data set on Olea europaea [13], in the data set on Olea europaea [14], in the data set on Olea europaea [15] and with Olea europaea [16] was “Non-toxic” throughout.

Regarding `CCNc1nc(Cl)nc(NC(C)(C)C)n1` [Terbuthylazine], the Activity entry with Olea europaea [17] is listed as “Toxic”; with Olea europaea [1], “Toxic”; in the data set on Olea europaea [2], “Non-toxic”; in the data set with Olea europaea [3], “Non-toxic”; with Olea europaea [4], “Toxic”; in the data set on Olea europaea [5], “Toxic”. Besides, the Activity entry is on record as “Non-toxic” in the data set with Olea europaea [6]; “Non-toxic” in the data set on Olea europaea [7]; “Non-toxic” in the data set on Olea europaea [19]; “Toxic” in the data set with Olea europaea [8]; “Non-toxic” with Olea europaea [9]; “Non-toxic” in the data set on Olea europaea [10]. For the same molecule, the Activity result in the data set with Olea europaea [11] is “Non-toxic”; with Olea europaea [12], “Toxic”; in the data set on Olea europaea [20], “Toxic”; in the data set with Olea europaea [13], “Toxic”; in the data set on Olea europaea [21], “Non-toxic”; in the data set with Olea europaea [14], “Toxic”. Further, the Activity entry with Olea europaea [15] and in the data set on Olea europaea [16] was “Non-toxic” throughout. Besides, the Ratio in the data set with Olea europaea [18] turned out to be 0.6.
